According to ChEMBL document CHEMBL4014264, “Benzoyltyramine Alkaloids Atalantums A-G from the Peels of Atalantia monophylla and Their Cytotoxicity against Cholangiocarcinoma Cell Lines” (J Nat Prod, 2017):

How the values were obtained:
[1] = Cytotoxicity against human KKU-M156 cells assessed as reduction in cell viability after 72 hrs by SRB assay; type: functional, cell-based; settings: KKU-M156, 72 h
Outline: (§1)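 Cholangiocarcinoma cells seeded at (1−2) × 10^4 cells/well, grown 24 h at 37 °C, then dosed in triplicate to final 0.025−20 μg/well, with 0.1% DMSO solvent control. Starting plates read after 1 h, treated plates after 72 h, by SRB. Viability % = (OD treated day 3 − OD start)/(OD control day 3 − OD start) × 100. IC50 taken from dose–response curves.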

[2] = Cytotoxicity against human KKU-M213 cells assessed as reduction in cell viability after 72 hrs by SRB assay; type: functional, cell-based; settings: KKU-M213, 72 h; outline: as §1
[3] = Cytotoxicity against human KKU-M214 cells assessed as reduction in cell viability after 72 hrs by SRB assay; type: functional, cell-based; settings: KKU-M214, 72 h; outline: as §1
[4] = Potency index, ratio of ellipticine IC50 to compound IC50 for human KKU-M156 cells; type: functional

## CCCCCCCCCCCCCCCC(=O)OC(CC1OC1(C)C)/C(C)=C/COc1ccc(CCNC(=O)c2ccccc2)cc1 (stereo unspecified)
[1]
  IC50: 21 µM
[2]
  IC50: 2.71 µM
[3]
  IC50: 14.9 µM

## C/C(=C\COc1ccc(CCNC(=O)c2ccccc2)cc1)C(O)CC(O)C(C)(C)O (stereo unspecified)
[1]
  IC50: 26.8 µM
[2]
  IC50: 25.8 µM
[3]
  IC50: 11.1 µM

## CC(=O)OC(CC1OC1(C)C)/C(C)=C/COc1ccc(CCNC(=O)c2ccccc2)cc1 (stereo unspecified)
[1]
  IC50: 29.1 µM
[2]
  IC50: 11.1 µM
[3]
  IC50: 31.5 µM

## CC(=O)OC(CC(O)C(C)(C)O)/C(C)=C/COc1ccc(CCNC(=O)c2ccccc2)cc1 (stereo unspecified)
[1]
  IC50: 49.7 µM
[2]
  IC50: 28.8 µM
[3]
  IC50: 44.5 µM

## CCCCCCCCCCCCCCCC(=O)OC(CC(OC(C)=O)C(C)(C)O)/C(C)=C/COc1ccc(CCNC(=O)c2ccccc2)cc1 (racemic)
[1]
  IC50: 22 µM
[2]
  IC50: 34.8 µM
[3]
  IC50: 3.06 µM

## CCCCCCCCCCCCCCCC(=O)OC(C)(C)C(O)CC(O)/C(C)=C/COc1ccc(CCNC(=O)c2ccccc2)cc1 (racemic)
[1]
  IC50: 31.5 µM
[2]
  IC50: 16.1 µM
[3]
  IC50: 20.5 µM

## CCCCCCCCCCCCCC(=O)OC(CC(OC(C)=O)C(C)(C)O)/C(C)=C/COc1ccc(CCNC(=O)c2ccccc2)cc1 (racemic)
[1]
  IC50: 24.5 µM
[2]
  IC50: 2.36 µM
[3]
  IC50: 24 µM

## CCCCCCCCCCCCCCCC(=O)OC(CC(O)C(C)(C)O)/C(C)=C/COc1ccc(CCNC(=O)c2ccccc2)cc1 (racemic)
[1]
  IC50: 2.8 µM
[2]
  IC50: 5.63 µM
[3]
  IC50: 27.4 µM

## C/C(=C\COc1ccc(CCNC(=O)c2ccccc2)cc1)C1CC(O)C(C)(C)O1 (racemic)
[1]
  IC50: 21.5 µM
[2]
  IC50: 12.2 µM
[3]
  IC50: 7.37 µM

## CCCCCCCCCCCCCCCCCC(=O)OC(CC(OC(C)=O)C(C)(C)O)/C(C)=C/COc1ccc(CCNC(=O)c2ccccc2)cc1 (racemic)
[1]
  IC50: 24 µM
[2]
  IC50: 29.1 µM
[3]
  IC50: 12.4 µM

## CCCCCCCCCCCCCCCC(=O)OC(CC(O)/C(C)=C/COc1ccc(CCNC(=O)c2ccccc2)cc1)C(C)(C)O (racemic)
[1]
  IC50: 1.97 µM
[2]
  IC50: 23.5 µM
[3]
  IC50: 8.44 µM
[4]
  Ratio IC50: 4.7

## Cc1c2ccncc2c(C)c2c1[nH]c1ccccc12 [ELLIPTECINE]
[2]
  IC50: 6.58 µM

## O=c1[nH]cc(F)c(=O)[nH]1 [FLUOROURACIL]
[3]
  IC50: 3.76 µM
